Laboratory results as given in ChEMBL document CHEMBL4312035, “Preliminary SAR and biological evaluation of potent HIV-1 protease inhibitors with pyrimidine bases as novel P2 ligands to enhance activity against DRV-resistant HIV-1 variants” (Eur J Med Chem, 2020).

Columns and labels:
[1] = Cytotoxicity against human 293T cells measured after 24 hrs by CCK8 assay; type: cell-based; conditions: HEK-293T cells
How it was run: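 293T cells plated at 20 000 per well and cultured 24 h before drug addition; exposure 24 h, then CCK-8 added and absorbance read at 450 nm after 2 h at room temperature. Run in triplicate; mean ± 1 SD from three independent experiments.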

[2] = tested on: Human immunodeficiency virus 1; assay: Antiviral activity against darunavir-resistant HIV1 NL4-3 infected in human […] after 48 hrs by luciferase reporter assay; type: functional, organism-based; conditions: Human immunodeficiency virus 1, NL4-3, 48 h
[3] = tested on: Human immunodeficiency virus 1; assay: Antiviral activity against VSV-G pseudotyped HIV1 transfected in human 293T cells co-transfected with NL4-3 HIV1 supernatant infected in human SupT1 cells treated with compound for 48 hrs assessed as inhibition of viral infection at 10 uM after 48 hrs by luciferase assay (reference value: 0 %); type: functional; conditions: Human immunodeficiency virus 1, 48 h
[4] = tested on: Human immunodeficiency virus 1; assay: Antiviral activity against wild-type HIV1 NL4-3 infected in human SupT1 cells infected with […] after 48 hrs by luciferase reporter assay; type: functional, organism-based; conditions: Human immunodeficiency virus 1, NL4-3, 48 h
Protease = Protease (Human immunodeficiency virus 1, UniProt Q9YQ12); assay: Inhibition of HIV1 protease expressed in Escherichia coli using Arg-Glu (EDANS)-Ser-Gln-Asn-Tyr-Pro-Ile-Val-Gln-Lys(DABCYL)-Arg as substrate preincubated for 20 to 30 mins followed by substrate addition and measured for 10 mins by FRET assay
Sequence of Protease (Q9YQ12 whole entry): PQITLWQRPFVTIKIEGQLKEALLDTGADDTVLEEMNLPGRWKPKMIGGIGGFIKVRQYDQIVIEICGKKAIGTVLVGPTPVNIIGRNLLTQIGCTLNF
How it was run: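 Recombinant HIV-1 protease, purified from E. coli. Buffer: 0.1 M sodium acetate, 1 M NaCl, 1 mM EDTA, 1 mM DTT, 2% DMSO, 1 mg/mL BSA, pH 4.7. Inhibitor dissolved in DMSO. Excitation 340 nm, emission 490 nm, recorded about 10 min. Run in triplicate; IC50 as mean ± 1 SD from three independent experiments.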

[5] = tested on: Human immunodeficiency virus 1; assay: Antiviral activity against VSV-G pseudotyped HIV1 transfected in human 293T cells co-transfected with NL4-3 HIV1 supernatant infected in human SupT1 cells treated with compound for 48 hrs assessed as inhibition of viral infection at 100 nM after 48 hrs by luciferase assay (reference value: 0 %); type: functional; conditions: Human immunodeficiency virus 1, 48 h
[6] = tested on: Human immunodeficiency virus 1; assay: Ratio of EC50 for antiviral activity against darunavir-resistant HIV1 NL4-3 infected in human SupT1 cells infected with supernatants from virus-infected human TZM-bl cells to EC50 for antiviral activity against wild-type HIV1 NL4-3 infected in human SupT1 cells infected with supernatants from virus-infected human TZM-bl cells; type: functional

| Compound | CC50 at 24 h [1] [nM] | EC50 [2] [nM] | inhibition at 10 µM [3] [%] | EC50 [4] [nM] | IC50 (Protease) [nM] | inhibition at 0.1 µM [5] [%] | Ratio EC50 [6] |
| --- | --- | --- | --- | --- | --- | --- | --- |
| CC(C)CN(C[C@@H](O)[C@H](Cc1ccccc1)NC(=O)O[C@H]1CO[C@H]2OCC[C@H]21)S(=O)(=O)c1ccc(N)cc1 | > 100000 | 100 | 83.2 | 6 | – | – | – |
| CC(C)CN(C[C@@H](O)[C@H](Cc1ccccc1)NC(=O)Cn1cc(F)c(N)nc1=O)S(=O)(=O)c1ccc(N)cc1 | > 100000 | – | – | – | 105 | – | – |
| CC(C)CN(C[C@@H](O)[C@H](Cc1ccccc1)NC(=O)Cn1cc(F)c(=O)[nH]c1=O)S(=O)(=O)c1ccc(N)cc1 | 8800 | – | 63 | – | 16.3 | – | – |
| COc1ccc(S(=O)(=O)N(CC(C)C)C[C@@H](O)[C@H](Cc2ccccc2)NC(=O)Cn2cccnc2=O)cc1 | > 100000 | – | 50.3 | – | 10.3 | – | – |
| COc1ccc(S(=O)(=O)N(CC(C)C)C[C@@H](O)[C@H](Cc2ccccc2)NC(=O)Cn2cc(C)c(N)nc2=O)cc1 | > 100000 | – | – | – | 147 | – | – |
| COc1ccc(S(=O)(=O)N(CC(C)C)C[C@@H](O)[C@H](Cc2ccccc2)NC(=O)Cn2ccc(=O)[nH]c2=O)cc1 | > 100000 | 590 | 81 | 270 | 2.53 | 68 | 2.19 |
| CC(C)CN(C[C@@H](O)[C@H](Cc1ccccc1)NC(=O)Cn1ccc(N)nc1=O)S(=O)(=O)c1ccc(N)cc1 | > 100000 | – | – | – | 153 | – | – |
| Cc1cn(CC(=O)N[C@@H](Cc2ccccc2)[C@H](O)CN(CC(C)C)S(=O)(=O)c2ccc([N+](=O)[O-])cc2)c(=O)nc1N | > 100000 | – | – | – | 1190 | – | – |
| CC(C)CN(C[C@@H](O)[C@H](Cc1ccccc1)NC(=O)Cn1cccnc1=O)S(=O)(=O)c1ccc(N)cc1 | > 100000 | – | – | – | 126 | – | – |
| COc1ccc(S(=O)(=O)N(CC(C)C)C[C@@H](O)[C@H](Cc2ccccc2)NC(=O)Cn2cc(F)c(=O)[nH]c2=O)cc1 | > 100000 | 2700 | 83.2 | 1070 | 1.95 | 51 | 2.52 |
| Cc1cn(CC(=O)N[C@@H](Cc2ccccc2)[C@H](O)CN(CC(C)C)S(=O)(=O)c2ccc(N)cc2)c(=O)[nH]c1=O | > 100000 | – | 54 | – | 19.7 | – | – |
| CC(C)CN(C[C@@H](O)[C@H](Cc1ccccc1)NC(=O)Cn1cc(F)c(N)nc1=O)S(=O)(=O)c1ccc([N+](=O)[O-])cc1 | > 100000 | – | – | – | 482 | – | – |
| CC(C)CN(C[C@@H](O)[C@H](Cc1ccccc1)NC(=O)Cn1cc(F)c(=O)[nH]c1=O)S(=O)(=O)c1ccc([N+](=O)[O-])cc1 | 32400 | – | 32.8 | – | 27.6 | – | – |
| COc1ccc(S(=O)(=O)N(CC(C)C)C[C@@H](O)[C@H](Cc2ccccc2)NC(=O)Cn2cc(C)c(=O)[nH]c2=O)cc1 | > 100000 | 2870 | 72.7 | 2500 | 2.78 | – | 1.15 |
| COc1ccc(S(=O)(=O)N(CC(C)C)C[C@@H](O)[C@H](Cc2ccccc2)NC(=O)Cn2cc(CO)c(=O)[nH]c2=O)cc1 | > 100000 | – | 59.8 | – | 9.07 | – | – |
| COc1ccc(S(=O)(=O)N(CC(C)C)C[C@@H](O)[C@H](Cc2ccccc2)NC(=O)Cn2cc(F)c(N)nc2=O)cc1 | > 100000 | – | – | – | 36 | – | – |
| Cc1cn(CC(=O)N[C@@H](Cc2ccccc2)[C@H](O)CN(CC(C)C)S(=O)(=O)c2ccc(N)cc2)c(=O)nc1N | > 100000 | – | – | – | 375 | – | – |
| Cc1cn(CC(=O)N[C@@H](Cc2ccccc2)[C@H](O)CN(CC(C)C)S(=O)(=O)c2ccc([N+](=O)[O-])cc2)c(=O)[nH]c1=O | > 100000 | – | – | – | 44.3 | – | – |
| CC(C)CN(C[C@@H](O)[C@H](Cc1ccccc1)NC(=O)Cn1ccc(=O)[nH]c1=O)S(=O)(=O)c1ccc([N+](=O)[O-])cc1 | > 100000 | – | 51 | – | 20.1 | – | – |
| CC(C)CN(C[C@@H](O)[C@H](Cc1ccccc1)NC(=O)Cn1cc(CO)c(=O)[nH]c1=O)S(=O)(=O)c1ccc(N)cc1 | > 100000 | – | – | – | 241 | – | – |
| CC(C)CN(C[C@@H](O)[C@H](Cc1ccccc1)NC(=O)Cn1cccnc1=O)S(=O)(=O)c1ccc([N+](=O)[O-])cc1 | > 100000 | – | – | – | 245 | – | – |
| CC(C)CN(C[C@@H](O)[C@H](Cc1ccccc1)NC(=O)Cn1ccc(=O)[nH]c1=O)S(=O)(=O)c1ccc(N)cc1 | > 100000 | – | 48.4 | – | 20.1 | – | – |
| CC(C)CN(C[C@@H](O)[C@H](Cc1ccccc1)NC(=O)Cn1cc(CO)c(=O)[nH]c1=O)S(=O)(=O)c1ccc([N+](=O)[O-])cc1 | > 100000 | – | – | – | 405 | – | – |
| COc1ccc(S(=O)(=O)N(CC(C)C)C[C@@H](O)[C@H](Cc2ccccc2)NC(=O)Cn2ccc(N)nc2=O)cc1 | > 100000 | – | 33.2 | – | 9.04 | – | – |
| CC(C)CN(C[C@@H](O)[C@H](Cc1ccccc1)NC(=O)Cn1ccc(N)nc1=O)S(=O)(=O)c1ccc([N+](=O)[O-])cc1 | > 100000 | – | – | – | 411 | – | – |
| Cc1ccnc2c1NC(=O)c1cccnc1N2C1CC1 [NEVIRAPINE] | – | – | – | – | – | 76 to 77 | – |
